Calls of active or inactive are those of the source. The rule behind the calls is not given here.
Key:
HeLa = assay: Cytotoxicity against HeLa cells by MTS assay; format: functional, cell-based; conditions: Homo sapiens
NCI-H1299 = assay: Inhibition of doxorubicin-induced cell cycle arrest in H1299 cells at G2/M phase by FACS assay; format: functional, cell-based; conditions: Homo sapiens
How it was run: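 H1299 cells treated with 500 nM doxorubicin to induce G2/M arrest, with or without inhibitor at various concentrations, up to 10 μM. Cells stained with propidium iodide and DNA content analysed by FACS. EC50 for abrogation of the Dox-induced G2/M checkpoint.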

[1] = Cell cycle arrest in H1299 cells by accumulation at G2/M phase by FACS assay; format: functional, cell-based; conditions: Homo sapiens, NCI-H1299
[2] = molecular target: T1, Serine/threonine-protein kinase Chk1 (Homo sapiens, UniProt O14757); assay: Inhibition of Chk1
T1 sequence (O14757 whole entry): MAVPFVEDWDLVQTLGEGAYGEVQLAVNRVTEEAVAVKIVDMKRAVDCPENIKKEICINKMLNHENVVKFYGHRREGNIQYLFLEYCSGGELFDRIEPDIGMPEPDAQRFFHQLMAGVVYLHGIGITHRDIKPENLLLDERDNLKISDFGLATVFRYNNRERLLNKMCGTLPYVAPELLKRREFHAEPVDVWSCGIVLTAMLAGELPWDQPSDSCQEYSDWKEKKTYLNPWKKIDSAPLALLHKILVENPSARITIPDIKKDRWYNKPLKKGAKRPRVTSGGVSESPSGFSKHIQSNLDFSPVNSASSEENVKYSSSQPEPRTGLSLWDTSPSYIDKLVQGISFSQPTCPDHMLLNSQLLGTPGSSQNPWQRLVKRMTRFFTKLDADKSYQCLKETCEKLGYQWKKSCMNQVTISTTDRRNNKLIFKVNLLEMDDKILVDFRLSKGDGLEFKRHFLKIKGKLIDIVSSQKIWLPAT

SRSF protein kinase 3 = SRSF protein kinase 3 (Homo sapiens, UniProt Q9UPE1); assay: Inhibition of MSSK1
[3] = Inhibition of JNK1a1; design: species or system Homo sapiens
[4] = molecular target: Calcium/calmodulin-dependent protein kinase type IV (Homo sapiens, UniProt Q16566); assay: Inhibition of CAMK4
[5] = molecular target: Ribosomal protein S6 kinase alpha-4 (Homo sapiens, UniProt O75676); assay: Inhibition of MSK2
[6] = Inhibition of JNK2a2; design: species or system Homo sapiens
[7] = molecular target: Serine/threonine-protein kinase 31 (Homo sapiens, UniProt Q9BXU1); assay: Inhibition of STK31
[8] = molecular target: Serine/threonine-protein kinase DCLK2 (Homo sapiens, UniProt Q8N568); assay: Inhibition of DCAMKL2
[9] = Inhibition of PKA; design: species or system Homo sapiens
[10] = molecular target: Cyclin-dependent kinase 9 (Homo sapiens, UniProt P50750); assay: Inhibition of CDK9
[11] = molecular target: Serine/threonine-protein kinase 33 (Homo sapiens, UniProt Q9BYT3); assay: Inhibition of STK33
[12] = Inhibition of PKG1B; design: species or system Homo sapiens
[13] = Inhibition of AUR1; design: species or system Homo sapiens
[14] = Inhibition of AUR2; design: species or system Homo sapiens
[15] = molecular target: Serine/threonine-protein kinase WNK2 (Homo sapiens, UniProt Q9Y3S1); assay: Inhibition of WNK2
[16] = Inhibition of CMET; design: species or system Homo sapiens
[17] = molecular target: Serine/threonine-protein kinase Nek3 (Homo sapiens, UniProt P51956); assay: Inhibition of NEK3
[18] = molecular target: NUAK family SNF1-like kinase 1 (Homo sapiens, UniProt O60285); assay: Inhibition of ARK5
[19] = Inhibition of PHK lambda 2; design: species or system Homo sapiens
[20] = Inhibition of PKG1A; design: species or system Homo sapiens
TAK1/TAB1 = TAK1/TAB1 (Homo sapiens, UniProt O43318); assay: Inhibition of TAK1-TAB1
[21] = molecular target: Serine/threonine-protein kinase Sgk1 (Homo sapiens, UniProt O00141); assay: Inhibition of SGK
[22] = molecular target: Cyclin-dependent kinase 7 (Homo sapiens, UniProt P50613); assay: Inhibition of CDK7
[23] = molecular target: 5'-AMP-activated protein kinase subunit beta-1 (Homo sapiens, UniProt Q9Y478); assay: Inhibition of AMPK
[24] = molecular target: Muscle, skeletal receptor tyrosine-protein kinase (Homo sapiens, UniProt O15146); assay: Inhibition of MUSK
[25] = molecular target: Serine/threonine-protein kinase Nek11 (Homo sapiens, UniProt Q8NG66); assay: Inhibition of NEK11
[26] = molecular target: Mitogen-activated protein kinase kinase kinase 9 (Homo sapiens, UniProt P80192); assay: Inhibition of MLK1
[27] = molecular target: Serine/threonine-protein kinase TBK1 (Homo sapiens, UniProt Q9UHD2); assay: Inhibition of TBK1
[28] = molecular target: Cyclin-dependent kinase 6 (Homo sapiens, UniProt Q00534); assay: Inhibition of CDK6
[29] = AUC in mouse plasma at 10 mg/kg; format: ADME, organism-based; design: dose 10 mg/kg
How it was run: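 CD-1 mice received a single intraperitoneal dose of 10 mg/kg. Plasma drug levels were followed over time, and exposure was expressed as AUC in µmol h/L.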

Sequence of NUAK family SNF1-like kinase 1 (O60285 whole entry): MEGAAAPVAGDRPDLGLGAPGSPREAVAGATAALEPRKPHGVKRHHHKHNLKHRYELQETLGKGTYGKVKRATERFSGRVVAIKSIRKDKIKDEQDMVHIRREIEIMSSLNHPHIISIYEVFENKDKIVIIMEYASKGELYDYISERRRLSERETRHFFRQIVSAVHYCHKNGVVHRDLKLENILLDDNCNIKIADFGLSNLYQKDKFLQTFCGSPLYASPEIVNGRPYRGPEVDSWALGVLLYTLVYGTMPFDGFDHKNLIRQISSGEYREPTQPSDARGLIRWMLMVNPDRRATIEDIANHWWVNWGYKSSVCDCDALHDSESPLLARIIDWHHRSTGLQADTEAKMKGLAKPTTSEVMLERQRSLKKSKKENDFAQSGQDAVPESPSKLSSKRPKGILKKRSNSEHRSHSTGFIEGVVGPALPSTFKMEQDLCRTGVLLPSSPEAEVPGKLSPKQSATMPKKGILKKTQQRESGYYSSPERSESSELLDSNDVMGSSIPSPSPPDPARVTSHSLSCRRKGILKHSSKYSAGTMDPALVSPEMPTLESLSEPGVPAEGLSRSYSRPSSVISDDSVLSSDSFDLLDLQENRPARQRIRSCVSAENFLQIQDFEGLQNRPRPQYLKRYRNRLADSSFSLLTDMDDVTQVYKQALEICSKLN
Sequence of Serine/threonine-protein kinase TBK1 (Q9UHD2 whole entry): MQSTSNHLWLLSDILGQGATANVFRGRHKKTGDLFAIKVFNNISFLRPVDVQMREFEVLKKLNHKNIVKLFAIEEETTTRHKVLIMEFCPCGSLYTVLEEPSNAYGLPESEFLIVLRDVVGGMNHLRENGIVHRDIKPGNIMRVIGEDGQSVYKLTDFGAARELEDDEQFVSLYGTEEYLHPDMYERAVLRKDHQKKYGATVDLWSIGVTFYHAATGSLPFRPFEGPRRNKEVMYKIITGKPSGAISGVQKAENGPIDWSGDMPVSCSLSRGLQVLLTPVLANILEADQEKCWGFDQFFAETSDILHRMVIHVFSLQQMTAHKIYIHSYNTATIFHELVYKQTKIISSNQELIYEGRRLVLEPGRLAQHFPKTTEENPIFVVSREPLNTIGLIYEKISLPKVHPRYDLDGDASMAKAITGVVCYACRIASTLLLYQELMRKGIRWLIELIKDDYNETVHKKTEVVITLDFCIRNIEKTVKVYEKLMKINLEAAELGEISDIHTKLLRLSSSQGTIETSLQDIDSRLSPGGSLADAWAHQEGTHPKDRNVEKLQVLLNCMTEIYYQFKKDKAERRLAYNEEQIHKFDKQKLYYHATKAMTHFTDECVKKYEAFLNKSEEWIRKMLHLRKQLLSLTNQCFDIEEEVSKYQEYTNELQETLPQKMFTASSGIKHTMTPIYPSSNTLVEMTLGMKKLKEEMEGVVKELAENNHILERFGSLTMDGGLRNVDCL
Sequence of Calcium/calmodulin-dependent protein kinase type IV (Q16566 whole entry): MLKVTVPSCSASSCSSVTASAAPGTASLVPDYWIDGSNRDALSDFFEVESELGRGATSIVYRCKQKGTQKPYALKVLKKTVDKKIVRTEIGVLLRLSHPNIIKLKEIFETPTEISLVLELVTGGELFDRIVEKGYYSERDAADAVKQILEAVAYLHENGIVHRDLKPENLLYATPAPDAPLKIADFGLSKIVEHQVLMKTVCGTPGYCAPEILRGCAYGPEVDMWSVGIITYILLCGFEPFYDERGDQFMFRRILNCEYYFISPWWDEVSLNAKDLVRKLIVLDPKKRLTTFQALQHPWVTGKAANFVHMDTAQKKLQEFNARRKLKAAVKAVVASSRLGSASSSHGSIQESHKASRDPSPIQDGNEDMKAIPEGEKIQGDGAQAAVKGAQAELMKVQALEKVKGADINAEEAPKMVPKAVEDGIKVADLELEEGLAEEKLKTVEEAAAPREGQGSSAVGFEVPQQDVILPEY
Sequence of Serine/threonine-protein kinase Sgk1 (O00141 whole entry): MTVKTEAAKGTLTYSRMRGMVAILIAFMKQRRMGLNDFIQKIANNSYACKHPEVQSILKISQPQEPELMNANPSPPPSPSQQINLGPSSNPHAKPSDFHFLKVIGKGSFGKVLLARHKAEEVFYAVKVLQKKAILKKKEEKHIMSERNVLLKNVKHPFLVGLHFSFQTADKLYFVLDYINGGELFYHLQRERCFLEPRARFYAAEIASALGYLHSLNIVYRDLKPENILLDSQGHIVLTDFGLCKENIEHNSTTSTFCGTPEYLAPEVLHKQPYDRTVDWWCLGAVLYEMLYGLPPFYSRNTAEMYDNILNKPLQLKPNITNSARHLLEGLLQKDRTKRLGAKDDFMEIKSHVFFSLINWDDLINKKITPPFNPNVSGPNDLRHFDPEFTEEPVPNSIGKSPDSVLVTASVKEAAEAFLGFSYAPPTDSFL
Sequence of Serine/threonine-protein kinase WNK2 (Q9Y3S1 whole entry): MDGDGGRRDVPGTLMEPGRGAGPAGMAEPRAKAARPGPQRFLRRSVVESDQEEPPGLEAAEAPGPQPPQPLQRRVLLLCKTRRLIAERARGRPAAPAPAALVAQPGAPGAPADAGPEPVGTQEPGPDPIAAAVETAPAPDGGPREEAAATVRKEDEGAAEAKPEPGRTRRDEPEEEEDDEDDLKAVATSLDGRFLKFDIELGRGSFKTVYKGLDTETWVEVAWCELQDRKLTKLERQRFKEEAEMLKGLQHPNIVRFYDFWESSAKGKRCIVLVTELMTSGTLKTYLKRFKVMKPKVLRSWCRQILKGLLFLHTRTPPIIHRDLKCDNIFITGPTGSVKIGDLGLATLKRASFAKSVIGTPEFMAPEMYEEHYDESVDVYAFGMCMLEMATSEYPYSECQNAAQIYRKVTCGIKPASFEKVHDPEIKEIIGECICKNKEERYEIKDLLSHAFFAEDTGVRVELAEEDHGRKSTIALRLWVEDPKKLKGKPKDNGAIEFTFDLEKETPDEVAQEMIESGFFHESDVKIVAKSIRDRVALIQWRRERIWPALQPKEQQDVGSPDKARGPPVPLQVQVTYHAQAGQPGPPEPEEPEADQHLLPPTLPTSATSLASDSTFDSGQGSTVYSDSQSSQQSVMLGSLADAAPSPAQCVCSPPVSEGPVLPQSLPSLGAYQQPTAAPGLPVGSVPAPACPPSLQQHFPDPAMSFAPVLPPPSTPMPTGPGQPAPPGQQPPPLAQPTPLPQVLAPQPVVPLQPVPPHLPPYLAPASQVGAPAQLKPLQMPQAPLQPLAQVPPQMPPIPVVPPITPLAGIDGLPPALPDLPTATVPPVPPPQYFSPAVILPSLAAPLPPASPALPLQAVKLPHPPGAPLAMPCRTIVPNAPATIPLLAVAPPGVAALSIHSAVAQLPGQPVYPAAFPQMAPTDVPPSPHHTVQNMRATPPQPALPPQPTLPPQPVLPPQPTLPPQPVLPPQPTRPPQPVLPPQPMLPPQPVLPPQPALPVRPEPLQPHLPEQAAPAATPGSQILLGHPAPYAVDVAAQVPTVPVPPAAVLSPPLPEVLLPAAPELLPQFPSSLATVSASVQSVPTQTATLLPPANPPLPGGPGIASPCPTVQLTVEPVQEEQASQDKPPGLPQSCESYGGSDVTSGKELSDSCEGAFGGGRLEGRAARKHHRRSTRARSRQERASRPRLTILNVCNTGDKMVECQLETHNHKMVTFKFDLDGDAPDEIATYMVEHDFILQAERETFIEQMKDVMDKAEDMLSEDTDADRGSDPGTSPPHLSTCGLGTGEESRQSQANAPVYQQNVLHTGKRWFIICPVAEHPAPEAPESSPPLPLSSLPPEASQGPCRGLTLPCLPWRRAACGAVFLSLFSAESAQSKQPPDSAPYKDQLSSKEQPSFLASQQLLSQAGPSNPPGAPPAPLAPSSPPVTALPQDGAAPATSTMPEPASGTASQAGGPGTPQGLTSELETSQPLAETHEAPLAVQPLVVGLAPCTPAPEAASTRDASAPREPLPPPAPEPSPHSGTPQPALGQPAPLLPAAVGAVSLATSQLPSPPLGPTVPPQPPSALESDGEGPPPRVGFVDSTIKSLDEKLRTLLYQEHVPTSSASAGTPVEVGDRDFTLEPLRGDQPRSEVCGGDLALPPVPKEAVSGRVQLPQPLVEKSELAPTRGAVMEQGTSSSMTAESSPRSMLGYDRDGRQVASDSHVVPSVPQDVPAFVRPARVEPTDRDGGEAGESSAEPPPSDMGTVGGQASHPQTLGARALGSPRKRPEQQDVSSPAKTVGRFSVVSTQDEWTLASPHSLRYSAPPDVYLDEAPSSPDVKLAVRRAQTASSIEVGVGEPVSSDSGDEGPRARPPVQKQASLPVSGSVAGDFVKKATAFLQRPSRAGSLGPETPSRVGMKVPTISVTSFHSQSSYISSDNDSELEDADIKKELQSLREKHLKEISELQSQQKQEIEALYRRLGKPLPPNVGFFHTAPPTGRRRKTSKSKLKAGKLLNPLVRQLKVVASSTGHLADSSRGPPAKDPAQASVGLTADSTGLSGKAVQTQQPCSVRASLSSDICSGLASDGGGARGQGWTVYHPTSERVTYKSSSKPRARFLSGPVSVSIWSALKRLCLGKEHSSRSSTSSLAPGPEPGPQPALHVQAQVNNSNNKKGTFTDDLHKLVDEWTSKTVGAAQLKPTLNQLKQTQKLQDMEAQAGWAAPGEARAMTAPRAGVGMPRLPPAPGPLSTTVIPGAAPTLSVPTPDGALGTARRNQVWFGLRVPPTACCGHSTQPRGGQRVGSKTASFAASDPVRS
Sequence of Cyclin-dependent kinase 9 (P50750 whole entry): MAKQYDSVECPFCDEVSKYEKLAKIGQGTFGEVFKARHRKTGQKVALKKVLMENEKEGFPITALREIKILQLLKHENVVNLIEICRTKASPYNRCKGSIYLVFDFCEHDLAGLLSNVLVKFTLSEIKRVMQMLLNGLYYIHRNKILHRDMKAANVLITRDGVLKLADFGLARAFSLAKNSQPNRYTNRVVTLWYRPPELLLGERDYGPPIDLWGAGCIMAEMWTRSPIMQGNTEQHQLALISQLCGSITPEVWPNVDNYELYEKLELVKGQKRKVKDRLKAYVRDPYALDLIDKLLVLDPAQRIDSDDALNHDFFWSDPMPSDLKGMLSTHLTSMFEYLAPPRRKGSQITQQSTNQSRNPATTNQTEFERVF

In the case of `N#Cc1ncc2nc1OC/C=C\COc1cc(NC(=O)c3ccncc3)c(Cl)cc1NC(=O)N2`, the EC50 (HeLa) is reported as > 59.3 µM, the EC50 (NCI-H1299) is reported as > 10 µM and the EC50 [1] is reported as > 10 µM. The IC50 [2] was 0.006 µM.

With `N#Cc1ncc2nc1OCCCCOc1cc(NCc3cncs3)c(Cl)cc1NC(=O)N2` the Ki (SRSF protein kinase 3) was > 1.74 µM, the Ki [3] was > 3.06 µM and the Ki [4] was > 8.57 µM. The Ki [5] was 0.949 µM, the Ki [6] was > 4.12 µM and the Ki [7] was > 1.44 µM. The Ki [8] was > 9.57 µM, the Ki [9] was > 7.5 µM and the Ki [10] was > 1.64 µM. The Ki [11] was > 1.64 µM, the EC50 (HeLa) was 59.3 µM and the Ki [12] was > 1.68 µM. For the same molecule, the Ki [13] was 2.02 µM, the Ki [14] was 1.91 µM and the Ki [15] was > 1.52 µM. The Ki [16] was > 2.86 µM, the Ki [17] was > 1.67 µM and the Activity (NCI-H1299) was “inactive”. For the same molecule, the Ki [18] was > 1.5 µM, the Ki [19] was > 4.9 µM and the Ki [20] was > 1.78 µM. For the same molecule, the Ki (TAK1/TAB1) was > 1.61 µM, the Ki [21] was 8.18 µM and the Activity [1] was “inactive”. For the same molecule, the Ki [22] was > 1.53 µM, the Ki [23] was 1.54 µM and the Ki [24] was > 1.65 µM. For the same molecule, the Ki [25] was > 1.55 µM, the Ki [26] was > 1.67 µM and the Ki [27] was > 1.53 µM. For the same molecule, the Ki [28] was > 1.55 µM.

In the case of `N#Cc1ncc2nc1OCCCCOc1cc(OC(=O)N3CCC(N4CCCCC4)CC3)c(Cl)cc1NC(=O)N2`, the EC50 (HeLa) is reported as 2.8 µM, the EC50 (NCI-H1299) is reported as > 10 µM and the EC50 [1] is reported as > 10 µM. For the same molecule, the IC50 [2] was 0.001 µM.

For `N#Cc1ncc2nc1OC/C=C\COc1cc(OCCCN3CCOCC3)c(Cl)cc1NC(=O)N2`, the EC50 (HeLa) was 1.9 µM, the EC50 (NCI-H1299) was > 10 µM and the EC50 [1] was > 10 µM. The IC50 [2] was 0.0003 µM.

`N#Cc1ncc2nc1OCCCCCOc1ccc(Cl)cc1NC(=O)N2` showed an AUC [29] of 1.5 µM·h.

In the case of `CCN(CC)c1cc2c(cc1Cl)NC(=O)Nc1cnc(C#N)c(n1)OCCCCO2`, the EC50 (HeLa) is reported as > 59.3 µM, the EC50 (NCI-H1299) is reported as > 10 µM and the EC50 [1] is reported as > 10 µM. The IC50 [2] was 0.023 µM.

In the case of `N#Cc1ncc2nc1OC/C=C\COc1cc(OCCO)c(Cl)cc1NC(=O)N2`, the EC50 (HeLa) is reported as > 59.3 µM, the EC50 (NCI-H1299) is reported as 1.9 µM and the EC50 [1] is reported as > 10 µM. For the same molecule, the IC50 [2] was 0.001 µM.

In the case of `N#Cc1ncc2nc1OC/C=C\COc1cc(OCCN3CCOCC3)c(Cl)cc1NC(=O)N2`, the EC50 (HeLa) is reported as 14.1 µM, the EC50 (NCI-H1299) is reported as > 10 µM and the EC50 [1] is reported as > 10 µM. The IC50 [2] was 0.001 µM.

For `N#Cc1ncc2nc1OC/C=C\COc1cc(OC(=O)N3CCC(N4CCCCC4)CC3)c(Cl)cc1NC(=O)N2`, the EC50 (HeLa) was 1.2 µM, the EC50 (NCI-H1299) was > 10 µM and the EC50 [1] was > 10 µM. For the same molecule, the IC50 [2] was 0.001 µM.

In the case of `CN(C)c1cc2c(cc1Cl)NC(=O)Nc1cnc(C#N)c(n1)OCCCCO2`, the EC50 (HeLa) is reported as 54.5 µM, the EC50 (NCI-H1299) is reported as 0.54 µM and the EC50 [1] is reported as > 10 µM. It also gave an IC50 [2] of 0.002 µM.

For `N#Cc1ncc2nc1OCCCCOc1cc(N)c(Cl)cc1NC(=O)N2`, the EC50 (HeLa) was 3.4 µM, the EC50 (NCI-H1299) was < 0.03 µM and the EC50 [1] was 2.6 µM. The IC50 [2] was 0.001 µM.

For `N#Cc1ncc2nc1OCCCCOc1cc(NC(=O)OCCN3CCOCC3)c(Cl)cc1NC(=O)N2`, the EC50 (HeLa) was > 59.3 µM, the EC50 (NCI-H1299) was > 10 µM and the EC50 [1] was > 10 µM. The IC50 [2] was 0.003 µM.

With `N#Cc1ncc2nc1OCCCCOc1cc(N3CCOC3=O)c(Cl)cc1NC(=O)N2` the EC50 (HeLa) was > 59.3 µM, the Activity (NCI-H1299) was “inactive” and the Activity [1] was “inactive”. It also gave an IC50 [2] of 0.006 µM.

For `N#Cc1ncc2nc1OCCCCOc1cc(P(=O)(O)O)c(Cl)cc1NC(=O)N2`, the EC50 (HeLa) was 17.4 µM, the Activity (NCI-H1299) was “inactive” and the Activity [1] was “inactive”. For the same molecule, the IC50 [2] was 0.008 µM.

In the case of `N#Cc1ncc2nc1OCCCCOc1cc(OCCCN3CCOCC3)c(Cl)cc1NC(=O)N2`, the EC50 (HeLa) is reported as 5 µM, the EC50 (NCI-H1299) is reported as > 10 µM and the EC50 [1] is reported as > 10 µM. It also gave an IC50 [2] of 0.001 µM.

For `N#Cc1ncc2nc1OC/C=C\COc1cc(N(CCO)CCO)c(Cl)cc1NC(=O)N2`, the EC50 (HeLa) was 34.1 µM, the Activity (NCI-H1299) was “inactive” and the Activity [1] was “inactive”. For the same molecule, the IC50 [2] was 0.001 µM.

With `N#Cc1ncc2nc1OC/C=C\COc1cc(NC(=O)c3ccnc(Cl)c3)c(Cl)cc1NC(=O)N2` the EC50 (HeLa) was 5.4 µM, the EC50 (NCI-H1299) was > 10 µM and the EC50 [1] was > 10 µM. The IC50 [2] was 0.006 µM.

For `CNc1cc2c(cc1Cl)NC(=O)Nc1cnc(C#N)c(n1)OC/C=C\CO2`, the EC50 (HeLa) was > 59.3 µM, the EC50 (NCI-H1299) was > 10 µM and the EC50 [1] was > 10 µM. The IC50 [2] was 0.002 µM.
